Reference: ChEMBL document CHEMBL5104098, “Exploring the structure-activity relationship of benzylidene-2,3-dihydro-1H-inden-1-one compared to benzofuran-3(2H)-one derivatives as inhibitors of tau amyloid fibers” (Eur J Med Chem, 2022)
Calls of active or inactive are those of the source. The calls are words filed in the database; no cut-off is given here.

Key:
[1] = Displacement of ThT from AcPHF6 in pH 7.4 phosphate buffer assessed as reduction in fluorescence intensity relative to control; conditions: dose 10.0 µM
How it was run: (§1)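 Preformed AcPHF6 fibers (1 mM peptide left 24 h in deionised water) added to give 100 μM fibers with 10 μM ThT in 50 mM phosphate buffer pH 7.4, ≤0.5% DMSO; compound 10 μM (1:1 with ThT). Emission spectra recorded shortly after fiber addition, excitation 440 nm; % decrease calculated from emission intensity at 480 nm.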

[2] = Inhibition of synthetic AcPHF6 peptide aggregation in pH 7.4 phosphate buffer assessed as reduction in beta sheet formation at 100 uM incubated for 2 hrs by circular dichroism spectroscopy
How it was run: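 CD samples: 100 μM AcPHF6 in 50 mM phosphate buffer, compound with <0.2% DMSO, 1 mm quartz cell. Spectra taken after 2 h at room temperature, 260–190 nm, 1 nm resolution, 1 s per point, 10 nm bandwidth. Compound level is printed as 10 μM in methods and 100 μM in legend.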

[3] = Inhibition of synthetic AcPHF6 peptide aggregation in pH 7.4 phosphate buffer assessed as reduction in fluorescence intensity at 10 uM and measured every minute over 2 hrs by ThT fluorescence assay relative to control
How it was run: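 Fluorescence read every minute for 2 h, ex 440/em 480 nm. Intrinsic compound fluorescence corrected with peptide-free blank wells. Hexaplicate; % inhibition versus peptide-only control.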

[4] = Displacement of ThT from AcPHF6 in pH 7.4 phosphate buffer at 1:1 compound:ThT ratio; how it was run: as §1
[5] = Inhibition of synthetic AcPHF6 peptide aggregation in pH 7.4 phosphate buffer assessed as reduction in beta sheet fibrillation at 100 uM incubated for 24 hrs by atomic force microscopy analysis
How it was run: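 AFM imaging of samples taken from the CD preparations after 24 h fibrillation at room temperature; 100 μM AcPHF6 alone or with compound at 100 μM.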

Compound | inhibition [1] | inhibition [2] | inhibition [3] | inhibition [4] | inhibition [5]
O=C1/C(=C/c2cc(O)c(O)c(O)c2)Cc2cc(O)cc(O)c21 | 90% | Active | 87% | Active | –
O=C1/C(=C/c2cc(O)c(O)c(O)c2)Oc2ccccc21 | 70% | – | 68% | Active | –
O=C1/C(=C/c2ccc(O)cc2O)Cc2cc(O)cc(O)c21 | 76% | – | 72% | Active | –
O=C1/C(=C/c2ccc(O)c(O)c2)Cc2cc(O)cc(O)c21 | 65% | – | 78% | Active | –
O=C1/C(=C/c2cc(O)c(O)c(O)c2)Cc2ccccc21 | 42% | Active | 71% | Active | Active
O=C1/C(=C/c2cc(O)c(O)c(O)c2)Oc2c(O)cccc21 | 88% | – | 91% | Active | –
O=C1/C(=C/c2ccc(O)cc2O)Oc2cc(O)cc(O)c21 | 89% | – | 94% | Active | –
O=C1/C(=C/c2ccc(O)c(O)c2)Oc2cc(O)cc(O)c21 | 85% | – | 93% | Active | –
COc1cccc(/C=C2\Oc3c(OC)cccc3C2=O)c1 | 45% | – | 69% | Active | –
O=C1/C(=C/c2cc(O)c(O)c(O)c2)Cc2c(O)cccc21 | 78% | Active | 83% | Active | –
O=C1/C(=C/c2cc(O)c(O)c(O)c2)Oc2cc(O)cc(O)c21 | 94% | – | 99% | Active | –
